Laboratory results published in ChEMBL document CHEMBL4359895, “Discovery and biological evaluation of darolutamide derivatives as inhibitors and down-regulators of wild-type AR and the mutants” (Eur J Med Chem, 2019).
pIC50: −log10 of the molar value. Active and inactive are the calls of the source. The calls are words filed in the database; no cut-off is given here.

What was measured:
CWR22R [1] = assay: Antiproliferative activity against human 22Rv1 expressing AR assessed as reduction in cell viability incubated for 6 days by CCK-8 assay; assay type: functional, cell-based; details: 22Rv1, 144 h
Summary of the method: (§1)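 Cell proliferation assay run on LNCaP/AR, VCaP, 22Rv1, PC-3 and L-02 cells, with PC-3 and L-02 serving as AR-independent toxicity controls. IC50 fitted in GraphPad Prism 5 as the mean of at least two experiments, each in duplicate. Deviations under 35%.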

PC-3 = assay: Cytotoxicity against human PC3 assessed as reduction in cell viability incubated for 6 days by CCK-8 assay; assay type: cell-based; details: PC-3, 144 h; summary of the method: as §1
L02 = assay: Cytotoxicity against human L02 assessed as reduction in cell viability incubated for 6 days by CCK-8 assay; assay type: cell-based; details: L02, 144 h; summary of the method: as §1
[2] = target: T1, Androgen receptor (Homo sapiens) (UniProt P10275); assay: Inhibition of AR in human HEK293 cells assessed as decrease in receptor transactivation at 10 uM incubated for 24 hrs by dual luciferase reporter gene assay; assay type: cell-based
T1 sequence (whole entry): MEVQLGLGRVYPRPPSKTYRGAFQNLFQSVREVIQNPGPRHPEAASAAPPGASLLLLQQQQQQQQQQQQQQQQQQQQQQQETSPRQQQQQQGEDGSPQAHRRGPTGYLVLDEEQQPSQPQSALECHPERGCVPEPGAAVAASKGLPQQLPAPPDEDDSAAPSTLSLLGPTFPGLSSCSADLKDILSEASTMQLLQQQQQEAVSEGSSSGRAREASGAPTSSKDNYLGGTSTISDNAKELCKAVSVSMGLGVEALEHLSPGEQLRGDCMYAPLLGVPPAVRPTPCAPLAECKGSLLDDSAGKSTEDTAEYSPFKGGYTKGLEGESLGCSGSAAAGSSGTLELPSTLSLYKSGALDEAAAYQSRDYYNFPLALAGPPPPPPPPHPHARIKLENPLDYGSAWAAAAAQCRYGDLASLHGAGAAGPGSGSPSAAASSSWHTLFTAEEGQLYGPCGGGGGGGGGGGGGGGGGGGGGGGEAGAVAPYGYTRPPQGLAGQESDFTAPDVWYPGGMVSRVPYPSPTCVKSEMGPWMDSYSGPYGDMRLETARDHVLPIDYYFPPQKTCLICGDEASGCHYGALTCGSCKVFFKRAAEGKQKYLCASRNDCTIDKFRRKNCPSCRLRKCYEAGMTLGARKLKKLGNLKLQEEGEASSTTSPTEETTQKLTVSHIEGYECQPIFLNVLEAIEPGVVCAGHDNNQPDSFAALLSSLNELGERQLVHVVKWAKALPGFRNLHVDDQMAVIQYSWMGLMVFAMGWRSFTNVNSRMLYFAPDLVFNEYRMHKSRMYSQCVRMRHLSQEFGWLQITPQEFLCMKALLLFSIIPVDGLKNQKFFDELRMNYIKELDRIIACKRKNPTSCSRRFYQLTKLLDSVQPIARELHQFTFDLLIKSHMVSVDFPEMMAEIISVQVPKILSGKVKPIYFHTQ
Summary of the method: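 HEK 293 cells transiently co-transfected with wt-AR expression vector and an androgen-responsive luciferase reporter construct. Cells given 2 nM testosterone plus 10 µM test compound (final concentrations). Read-out by luciferase, mean ± SD, n = 3.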

LNCaP [3] = assay: Induction of androgen receptor splice variant 7 mutant degradation in human LNCAP cells at 30 uM incubated upto 26 hrs in presence of bortezomib by Western blot analysis; assay type: functional, cell-based
LNCaP [4] = assay: Induction of androgen receptor splice variant 7 mutant degradation in human LNCAP cells at 30 uM incubated upto 26 hrs in presence of bortezomib/MG132 by Western blot analysis; assay type: functional, cell-based
[5] = target: Bromodomain-containing protein 4 (Homo sapiens) (UniProt O60885); assay: Inhibition of BRD4 (unknown origin) by alpha-screen assay
[6] = target: T1, Androgen receptor (Homo sapiens); assay: Inhibition of AR (unknown origin) transfected in human PC3 cells assessed as receptor transactivation at 0.1 to 30 uM incubated for 24 hrs by dual luciferase reporter gene assay; assay type: cell-based
[7] = Plasma concentration in Sprague-Dawley rat 30 mg/kg, po measured up to 24 hrs by LC-MS/MS analysis; assay type: ADME, organism-based
Summary of the method: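 Rats dosed orally at 30 mg/kg, compound formulated in 10% DMA / 90% PEG200. Plasma levels followed over time to build concentration-time curves, from which T1/2, Tmax, Cmax and AUC were derived.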

VCaP [8] = assay: Antitumor activity against castration-resistant human VCaP cells xenografted in BALB/c mouse assessed as tumor growth inhibition at 60 mg/kg, po administered for 40 days; assay type: functional; details: 960 h, read-out: TGI
Summary of the method: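 Castration-resistant VCaP xenografts grown in male BALB/c nude mice. Animals dosed once daily for 40 days alongside a vehicle group. Tumor volume tracked over time, with tumor weights taken at end. Reported as tumor growth inhibition, mean ± SEM, N = 8-9 per group.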

[9] = Toxicity in BALB/c mouse xenografted with castration-resistant human VCaP cells assessed as weight loss at 30 to 60 mg/kg, po administered for 40 days; assay type: organism-based; details: in vivo, 960 h
Summary of the method: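 Castration-resistant VCaP xenografts in male BALB/c nude mice. Animals treated once daily for 40 days, with a vehicle group included.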

VCaP [10] = assay: Inhibition of AR mRNA level in human VCaP cells at 10 to 40 uM incubated for 24 hrs by qRT-PCR analysis; assay type: functional, cell-based
Summary of the method: (§2)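 LNCaP, VCaP and 22Rv1 cells treated with DMSO or compounds for 24 h. AR-full and AR-V7 mRNA measured by qRT-PCR and normalised to GAPDH. Mean ± SD, n = 3, compared with DMSO by two-tailed t test.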

VCaP [11] = assay: Inhibition of AR splice variant 7 mutant expression in human VCaP cells at 10 to 40 uM incubated for 24 hrs by Western blot analysis analysis; assay type: functional, cell-based
Summary of the method: (§3)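 LNCaP, VCaP and 22Rv1 cells grown in medium with 10% (v/v) FBS. Treated with compounds or DMSO for 24 h. AR-full and AR splice-variant protein then assessed by western blot.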

CWR22R [12] = assay: Inhibition of AR protein expression in human 22Rv1 cells at 10 to 30 uM incubated for 24 hrs by Western blot analysis; assay type: functional, cell-based; summary of the method: as §3
LNCaP [13] = assay: Inhibition of AR splice variant 7 mutant expression in human LNCAP cells at 5 to 20 uM incubated for 24 hrs by Western blot analysis analysis; assay type: functional, cell-based; summary of the method: as §3
CWR22R [14] = assay: Inhibition of AR splice variant 7 mutant expression in human 22Rv1 cells at 10 to 30 uM incubated for 24 hrs by Western blot analysis analysis; assay type: functional, cell-based; summary of the method: as §3
LNCaP [15] = assay: Inhibition of AR mRNA level in human LNCAP cells at 5 to 20 uM incubated for 24 hrs by qRT-PCR analysis; assay type: functional, cell-based; summary of the method: as §2
VCaP [16] = assay: Inhibition of AR mRNA level in human VCaP cells at 10 to 30 uM incubated for 24 hrs by qRT-PCR analysis; assay type: functional, cell-based; summary of the method: as §2
LNCaP [17] = assay: Inhibition of AR splice variant 7 mutant gene expression in human LNCAP cells at 5 to 20 uM incubated for 24 hrs by qRT-PCR analysis; assay type: functional, cell-based; summary of the method: as §2
VCaP [18] = assay: Inhibition of AR splice variant 7 mutant gene expression in human VCaP cells at 10 to 30 uM incubated for 24 hrs by qRT-PCR analysis; assay type: functional, cell-based; summary of the method: as §2

| inhibition [2] | inhibition [5] | inhibition [6] | Cmax [7] [ng/mL] | Structure (SMILES) | pIC50 (CWR22R [1]) | pIC50 (PC-3) | pIC50 (L02) | Activity (LNCaP [3]) | Activity (LNCaP [4]) | inhibition in vivo at 60 mg/kg (VCaP [8]) [%] | Activity [9] | inhibition (VCaP [10]) | inhibition (VCaP [11]) | inhibition (CWR22R [12]) | inhibition (LNCaP [13]) | inhibition (CWR22R [14]) | inhibition (LNCaP [15]) | inhibition (VCaP [16]) | inhibition (LNCaP [17]) | inhibition (VCaP [18]) |
| --- | --- | --- | --- | --- | --- | --- | --- | --- | --- | --- | --- | --- | --- | --- | --- | --- | --- | --- | --- | --- |
| Active | inactive | Active | 2650 | C[C@@H](Cn1ccc(-c2ccc(C#N)c(Cl)c2)n1)Nc1ncnc2nc[nH]c12 | 5.37 | 4.85 | 4.55 | inactive | inactive | 77.8 | Non-Toxic | Active | Active | – | – | – | – | – | – | – |
| Active | inactive | Active | – | C[C@@H](Cn1ccc(-c2ccc(C#N)c(Cl)c2)n1)Nc1cccc2ncccc12 | 5.41 | 5.10 | 4.78 | – | – | – | – | – | – | Active | Active | Active | Active | Active | Active | Active |
